Results on three molecules are retold here after ChEMBL document CHEMBL3774376, “Synthesis, and anticonvulsant activity of new amides derived from 3-methyl- or 3-ethyl-3-methyl-2,5-dioxo-pyrrolidin-1-yl-acetic acids” (Bioorg Med Chem, 2016).

Calls of active or inactive are those of the source. The rule behind the calls is not given here. Bounds are passed on as bounds.

The ED50 is the midpoint of the dose-response relation. One may read the inhibition as the change of the read-out against control, counted positive when it falls. For orientation: TD50 means the dose at which the toxic effect under study appears in half of the subjects.

Series [1] deals with Mus musculus. Briefly: Anticonvulsant activity in CD1 albino mouse assessed as protection against maximal electroshock-induced seizures at 100 to 300 mg/kg, ip after 0.5 hrs. The format is functional. The following applies: read-out: MED. On the technique in general: In the maximal electroshock model the usual endpoint is tonic extension of the hind limbs.
Series [2] concerns Mus musculus. The series is described as follows: Local anesthetic activity in CD1 albino mouse assessed prolongation of time reaction at 2 % concentration after 20 secs by tail immersion test relative to vehicle control. The format is functional. A digest of the protocol: (§1)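 Compound at 1 or 2% in 0.5% methylcellulose, injected sc (0.2 ml) about 1 cm from the tail root of male CD-1 mice. After 15 min, the distal 3 cm of the tail was immersed in 50 ± 0.5 °C water and withdrawal time measured, cut off at 20 s. n=8; mean ± SEM; % prolongation relative to vehicle.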

Series [3] concerns Mus musculus. Briefly: Neurotoxicity in CD1 albino mouse assessed as acute motor impairment at 100 to 300 mg/kg, ip after 4 hrs by rotarod test. Format: toxicity, organism-based. The following applies: in vivo. In short, it runs like this:
(§2)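 Male CD-1 mice given 30, 100 or 300 mg/kg ip in 0.5% methylcellulose, tested at 0.5 and 4 h. Motor impairment was scored as failure to keep balance for at least 1 min on a rod rotating at 10 rpm. Minimum dose causing impairment reported.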

Series [4] relates to Mus musculus. Briefly: Neurotoxicity in CD1 albino mouse assessed as acute motor impairment at 300 mg/kg, ip measured after 0.5 hrs by rotarod test. Format: toxicity, organism-based. The conditions noted are these: in vivo. In short, it runs like this:
as §2
(The rotarod test checks motor coordination on a turning rod.)

Series [5] relates to Mus musculus. Briefly: Anticonvulsant activity in ip dosed CD1 albino mouse assessed as protection against maximal electroshock-induced seizures. Format: functional.
For series [6], the system named is Mus musculus. The series is described as follows: Anticonvulsant activity in CD1 albino mouse assessed as protection against subcutaneous pentylenetetrazole-induced seizures at 300 mg/kg, ip after 0.5 hrs. The format is functional, organism-based. In short, it runs like this:
(§3)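 Male CD-1 mice (16-26 g), compounds ip in 0.5% methylcellulose/water at 30, 100 or 300 mg/kg, 3-4 per group. At 0.5 or 4 h, pentylenetetrazole 85 mg/kg was injected sc. Protection was absence of clonic convulsions (at least 5 s) over a 30 min observation. Minimum active dose recorded.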

The species entered for series [7] is Mus musculus. The series is described as follows: Protection index, ratio of TD50 for CD1 albino mouse to ED50 for protection against maximal electroshock-induced seizures in CD1 albino mouse. In short, it runs like this:
(§4)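 Quantitation in male CD-1 mice dosed ip at the previously estimated time of peak effect. Seizures were induced by MES or by sc pentylenetetrazole 85 mg/kg; rotarod at 10 rpm assessed motor impairment. Groups of six, at least three doses giving 10-90% effect.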

Series [8] concerns Mus musculus. The series is described as follows: Antinociceptive activity in CD1 albino mouse assessed as reduction of formalin-induced licking response in inflammatory phase at 32.08 mg/kg, ip preincubated for 4 hrs measured after 25 to 30 mins. The format is functional. Also on record: scale not given: the % may be the effect or the level left.
The test system of series [9] is Mus musculus. The series is described as follows: Local anesthetic activity in CD1 albino mouse assessed prolongation of time reaction at 1 % concentration after 20 secs by tail immersion test relative to vehicle control. Format: functional. In short, it runs like this:
as §1

Series [10] relates to Mus musculus. The series is described as follows: Antinociceptive activity in CD1 albino mouse assessed as reduction of formalin-induced licking response in inflammatory phase at 32.08 mg/kg, ip preincubated for 4 hrs measured after 15 to 20 mins. Format: functional. Further details: scale not given: the % may be the effect or the level left.
Series [11] has as its system Mus musculus. The series is described as follows: Anticonvulsant activity in ip dosed CD1 albino mouse assessed as time to peak effect. Format: functional. In short, it runs like this: as §4
For series [12], the system named is Mus musculus. The series is described as follows: Antinociceptive activity in CD1 albino mouse assessed as reduction of formalin-induced licking response in neurogenic phase at 32.08 mg/kg, ip preincubated for 4 hrs measured after 5 mins. Further details: scale not given: the % may be the effect or the level left. The format is functional.
The species entered for the next series is Rattus norvegicus. The series is described as follows: Displacement of [3H]BTX from voltage-sensitive Na+ channel site 2 in rat cerebral cortex synaptoneurosomes at 100 uM after 60 mins by liquid scintillation spectroscopic analysis. Format: tissue-based. A digest of the protocol: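 Cerebral cortex synaptoneurosomes from rat, tested at 100 µM for inhibition of specific [3H]BTX binding to the voltage-sensitive Na+ channel site 2. Reported as % inhibition of control specific binding; run commercially.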
On the technique in general: In a radioligand displacement assay an active substance lowers the binding of a labelled ligand.

Series [13] is described as follows: Neurotoxicity in ip dosed CD1 albino mouse assessed as acute motor impairment by rotarod test. The format is toxicity, organism-based. The following applies: in vivo. A digest of the protocol:
as §4

Series [14] relates to Mus musculus. The series is described as follows: Anticonvulsant activity in ip dosed CD1 albino mouse assessed as protection against subcutaneous pentylenetetrazole-induced seizures. The format is functional. In short, it runs like this: as §4
The subject of series [15] is Mus musculus. The series is described as follows: Anticonvulsant activity in CD1 albino mouse assessed as protection against subcutaneous pentylenetetrazole-induced seizures at 300 mg/kg, ip after 4 hrs. Format: functional, organism-based. In short, it runs like this:
as §3

The subject of series [16] is Mus musculus. Briefly: Anticonvulsant activity in CD1 albino mouse assessed as protection against maximal electroshock-induced seizures at 100 to 300 mg/kg, ip after 4 hrs. Format: functional. The conditions noted are these: read-out: MED.
The subject of series [17] is Mus musculus. The series is described as follows: Protection index, ratio of TD50 for CD1 albino mouse to ED50 for protection against subcutaneous pentylenetetrazole-induced seizures in CD1 albino mouse. In short, it runs like this: as §4
Series [18] has as its system Mus musculus. The series is described as follows: Neurotoxicity in CD1 albino mouse assessed as acute motor impairment at 100 to 300 mg/kg, ip after 0.5 hrs by rotarod test. Format: toxicity, organism-based. The following applies: in vivo. A digest of the protocol: as §2
Series [19] deals with Mus musculus. The series is described as follows: Neurotoxicity in CD1 albino mouse assessed as acute motor impairment at 300 mg/kg, ip after 4 hrs by rotarod test. The format is toxicity, organism-based. The following applies: in vivo. A digest of the protocol:
as §2

Series [20] deals with Mus musculus. The series is described as follows: Anticonvulsant activity in CD1 albino mouse assessed as protection against subcutaneous pentylenetetrazole-induced seizures at 100 to 300 mg/kg, ip after 0.5 hrs. Format: functional. The conditions noted are these: CD1, 0.5 h, read-out: MED. A digest of the protocol:
as §3

Series [21] has as its system Mus musculus. The series is described as follows: Antinociceptive activity in CD1 albino mouse assessed as reduction of formalin-induced licking response in inflammatory phase at 75.60 mg/kg, ip preincubated for 4 hrs measured after 25 to 30 mins. Format: functional. Also on record: scale not given: the % may be the effect or the level left.
Series [22] relates to Mus musculus. Briefly: Anticonvulsant activity in CD1 albino mouse assessed as protection against subcutaneous pentylenetetrazole-induced seizures at 100 to 300 mg/kg, ip after 4 hrs. Format: functional. The following applies: CD1, 4 h, read-out: MED. In short, it runs like this: as §3
The subject of series [23] is Mus musculus. Briefly: Antinociceptive activity in CD1 albino mouse assessed as reduction of formalin-induced licking response in inflammatory phase at 75.60 mg/kg, ip preincubated for 4 hrs measured after 20 to 25 mins. The format is functional. Also on record: scale not given: the % may be the effect or the level left.
Series [24] relates to Mus musculus. Briefly: Antinociceptive activity in CD1 albino mouse assessed as reduction of formalin-induced licking response in inflammatory phase at 75.60 mg/kg, ip preincubated for 4 hrs measured after 15 to 20 mins. Format: functional. Further details: scale not given: the % may be the effect or the level left.
Series [25] deals with Mus musculus. Briefly: Antinociceptive activity in CD1 albino mouse assessed as reduction of formalin-induced licking response in neurogenic phase at 75.60 mg/kg, ip preincubated for 4 hrs measured after 5 mins. The format is functional. Also on record: scale not given: the % may be the effect or the level left.

Regarding `CC1CC(=O)N(CC(=O)N2CCN(c3ccc(Cl)cc3)CC2)C1=O` (stereo not drawn), the minimal effective dose with Mus musculus [1] was found to be 100 mg/kg; in the series on Mus musculus [16], 30 mg/kg. Further, the Activity is 124% with Mus musculus [2]; “Non-toxic” in the series on Mus musculus [4]; 86% with Mus musculus [8]; 26% with Mus musculus [9]; 91% with Mus musculus [10]; 76% with Mus musculus [12]. Also, the MTC in the series on Mus musculus [3] worked out at 300 mg/kg. The values for the ED50 in the series with Mus musculus [5] and in the series on Mus musculus [14] were 32.1 mg/kg and above 250 mg/kg, respectively. Further, the outcome in the series with Mus musculus [6] and with Mus musculus [15] was inactive. The “Ratio TD50/ED50” value was above 15.59 in the series listed under Mus musculus [7] and above 2 with Mus musculus [17]. Moreover, in the series with Mus musculus [11], the Time was determined as 4 h. Further, the inhibition in the series listed under Rattus norvegicus was found to be 20.9%. In addition, the TD50 in series [13] was above 500 mg/kg.
For `O=C1NC(=O)C(c2ccccc2)(c2ccccc2)N1` [PHENYTOIN], the minimal effective dose in the series on Mus musculus [1] and in the series with Mus musculus [16] was 30 mg/kg each time. The Activity with Mus musculus [2] came out at 84%; in the series with Mus musculus [9], 18%. In addition, the MTC with Mus musculus [3] and with Mus musculus [18] was 100 mg/kg each time. The result with Mus musculus [6] and with Mus musculus [15] was inactive. Besides, the “Ratio TD50/ED50” value in the series listed under Mus musculus [7] was 8.56. Moreover, the Time in the series with Mus musculus [11] amounted to 1 h. Further, the inhibition in the series listed under Rattus norvegicus came out at 53.9%. For the same molecule, the TD50 in [13] was 56.9 mg/kg.
Consider `CC1CC(=O)N(CC(=O)N2CCN(c3ccc(Cl)c(Cl)c3)CC2)C1=O` (stereo not drawn), for which the minimal effective dose in the series with Mus musculus [1] is 300 mg/kg; in the series on Mus musculus [20], 100 mg/kg; with Mus musculus [22], 100 mg/kg; with Mus musculus [16], 100 mg/kg. Moreover, the Activity entry is listed as “Non-toxic” in the series on Mus musculus [19]; 14% in the series with Mus musculus [2]; “Non-toxic” in the series with Mus musculus [4]; 95% in the series on Mus musculus [21]; 95% in the series on Mus musculus [23]; 100% with Mus musculus [24]. The Activity with Mus musculus [25] is 61%. Moreover, the values for the ED50 with Mus musculus [5] and in the series with Mus musculus [14] were 75.6 mg/kg and 54.1 mg/kg, respectively. Besides, the results for the “Ratio TD50/ED50” value in the series listed under Mus musculus [7] and in the series with Mus musculus [17] were 3.48 and 4.86, respectively. Moreover, the Time with Mus musculus [11] came to 1 h. Besides, the inhibition in the series filed under Rattus norvegicus came to 33.4%. The TD50 in series [13] turned out to be 263 mg/kg.
